Calls of active or inactive are those of the source. No cut-off for these calls is given here.
Key:
Staphylococcus aureus [1] = assay: Antibacterial activity against Staphylococcus aureus EMRSA-15 after 18 hrs by serial dilution method; type: functional, organism-based
In short: (§1)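 Strains grown on nutrient agar for 24 h at 37 °C. Compounds dissolved in DMSO and diluted in Mueller–Hinton broth to a 512 μg/mL starting concentration, then serially diluted in MHB with 10 mg/L Mg2+ and 20 mg/L Ca2+. Final inoculum 5 × 10^5 cfu/mL; 18 h, 37 °C. MIC is the lowest concentration with no growth, confirmed by MTT colour change. DMSO at most 3.125% v/v; triplicate.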

Staphylococcus aureus [2] = assay: Antibacterial activity against Staphylococcus aureus SA1199B after 18 hrs by serial dilution method; type: functional, organism-based; in short: as §1
Escherichia coli = assay: Antibacterial activity against Escherichia coli NCTC 10418 after 18 hrs by serial dilution method; type: functional, organism-based; in short: as §1
RAW264.7 [3] = assay: Antiinflammatory activity in mouse RAW264.7 cells assessed as inhibition of LPS-induced nitric oxide production treated 1 hr before LPS challenge measured after 48 hrs by Griess reaction
RAW264.7 [4] = assay: Antiinflammatory activity in mouse RAW264.7 cells assessed as inhibition of LPS-induced nitric oxide production at 10 ug/ml preincubated for 1 hr followed by LPS stimulation for 48 hrs by Griess assay; type: functional, cell-based
In short: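 RAW 264.7 mouse macrophages in DMEM with 10% heat-inactivated FBS at 37 °C, 5% CO2. Compounds fixed at 10 μg/mL in Carbowax 400 (0.1% v/v final), added 1 h before 100 ng/mL LPS for 48 h. Nitrite in the supernatant measured by Griess reaction (540 nm) against a sodium nitrite standard curve. Controls: 0.1% Carbowax only.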

RAW264.7 [5] = assay: Antiinflammatory activity in mouse RAW264.7 cells assessed as inhibition of LPS-induced nitric oxide production preincubated for 1 hr followed by LPS stimulation for 48 hrs by Griess assay; type: functional, cell-based
In short: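 Macrophage line RAW 264.7 pretreated 1 h with a range of concentrations (vehicle Carbowax 400, 0.1% v/v final), then given 100 ng/mL LPS for 48 h. Supernatant nitrite read by Griess reaction at 540 nm using a nitrite standard curve. NO normalized to Carbowax-only cells (100%); IC50 is the concentration giving 50% inhibition; four replicates, mean ± SD.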

RAW264.7 [6] = assay: Cytostatic activity against mouse RAW264.7 cells assessed as cell growth inhibition after 48 hrs by MTT assay; type: cell-based; details: raw264.7, 48 h
In short: (§2)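 RAW 264.7 cells seeded, cultured overnight, and the seeded cell number measured before treatment as control. Cells exposed to various concentrations for 48 h, then MTT at 0.5 mg/mL […]. Cells lysed in 2-propanol with 0.4% HCl; absorbance read at 610 nm. OD normalized to control; one-way ANOVA.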

RAW264.7 [7] = assay: Cytotoxicity against mouse RAW264.7 cells assessed as cell growth inhibition after 48 hrs by MTT assay; type: cell-based; details: raw264.7, 48 h; in short: as §2

IC50 (RAW264.7 [3]) [µM]	IC50 (RAW264.7 [5]) [µM]	Compound	Activity (Staphylococcus aureus [1])	Activity (Staphylococcus aureus [2])	Activity (Escherichia coli)	inhibition (RAW264.7 [4])	growth inhibition (GI) (RAW264.7 [6])	GI (RAW264.7 [7]) [µM]
		CCCCCC/C=C/C(=O)CCSSCCC(=O)/C=C/CCCCCC	inactive	inactive	inactive			
		CCCCCCCCC(=O)CCSSCCC(=O)CCCCCCCC	inactive	inactive	inactive			
		CCCCCC/C=C/C(=O)CCSSCCC(=O)CCCCCCCC	inactive	inactive	inactive			
2.2		C=C([C@H]1CC[C@@](C)(O)[C@@H](Br)C1)[C@H]1[C@H](O)[C@@H]2[C@@H](CC[C@@]2(C)O)C1(C)C						
	14.2	CCCCCCC1CC(=O)CCSS1 (configuration not stated)	inactive	inactive	inactive	Active	Toxic	> 85
	3.8	CCCCCCCCC(=O)CCSSCCC(=O)CC(CCCCCC)SC (configuration not stated)	inactive	inactive	inactive	Active	Toxic	> 45
		CCCCCC/C=C/C(=O)CCSSCCC(=O)CC(CCCCCC)SC (configuration not stated)	inactive	inactive	inactive			
